Most compounds without a hit are left out; they make up all but 2.9% or so of the library.
PfG6PD inh = PfG6PD (Plasmodium falciparum) enzyme inhibition; inhibition, % at 20 µM; PfGluPho enzyme, NADPH resazurin-diaphorase fluorescence; 350,000 tested, 0.78% active;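 active = inhibition reaching at least a set limit at 20 µM in the primary screen, cut at about 59% in these data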;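 note: 0% = DMSO wells with substrate and 100% = DMSO wells lacking glucose-6-phosphate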
EBNA-1 inhibitor = blocks EBNA-1 binding to DNA. EBNA-1 DNA binding, fluorescence polarization. AID 1950. 300,000 tested, 0.34% active. inhibition, % at 14.8 µM; in the data active = inhibition above about 28%
ZTA counter = ZTA (EBV) inhibition in EBNA-1 counter-screen. ZTA-DNA binding, fluorescence polarization. inhibition, % at 11 µM. 320,000 tested, 0.15% active. AID 2234; in the data active = inhibition above about 33%
Target sequence (P03206 whole entry, looked up): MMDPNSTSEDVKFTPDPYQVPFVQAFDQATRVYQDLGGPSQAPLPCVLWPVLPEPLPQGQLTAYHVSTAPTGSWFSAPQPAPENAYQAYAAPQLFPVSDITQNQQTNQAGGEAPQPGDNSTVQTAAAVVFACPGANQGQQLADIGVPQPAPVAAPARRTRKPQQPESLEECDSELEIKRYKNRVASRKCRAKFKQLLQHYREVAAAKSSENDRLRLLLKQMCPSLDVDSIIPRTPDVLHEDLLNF
UBC13 inh = inhibitors of human UBC13 polyubiquitin chain formation; TR-FRET; inhibition, % at 20 µM; 330,000 tested, 0.47% active; in the data active = inhibition above about 45%, passing the limit was not always enough
Target sequence (P61088 whole entry, looked up): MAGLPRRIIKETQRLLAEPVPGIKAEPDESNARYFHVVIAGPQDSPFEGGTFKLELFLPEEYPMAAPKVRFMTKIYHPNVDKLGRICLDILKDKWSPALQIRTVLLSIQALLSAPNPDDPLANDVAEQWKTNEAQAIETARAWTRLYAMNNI
M18AAP inhibitor = PfM18AAP enzyme inhibition; recombinant PfM18AAP, H-Glu-NHMec fluorogenic cleavage; inhibition, % at 7.35 µM; 290,000 tested, 1.2% active; AID 1822;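 active = inhibition above the campaign mean inhibition over all tested compounds plus 3 SD, cut at about 28% in these data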;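 note: 0% = plate median of test compound wells and 100% = 2 mM ZnCl2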
Apaf1 inhib = human Apaf-1 inhibition; inhibition, % at 20 µM; reconstituted apoptosome caspase-3 activity, DEVD-Rh110 fluorescence; 330,000 tested, 0.71% active; AID 489030; active = inhibition of at least 40% at 20 µM;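 note: plate controls were DMSO wells for no effect and DEVD-CHO caspase inhibitor wells for full effect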
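Material: reconstituted apoptosome with Apaf-1, cytochrome c, caspase-9, procaspase-3, dATP. Technique: Rh110 fluorescence intensity. Buffer or medium: pH 7.5 Hepes buffer with CHAPS, BSA, DTT. Times: 30 min plus 50 min, RT.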
PfGluPho conf = PfG6PD inhibition, single-dose confirmed. shares compounds with PfG6PD inh. recombinant PfGluPho, NADPH-diaphorase-resazurin fluorescence. inhibition, % at 20 µM. 2,400 tested, 34% active;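 active = inhibition of at least 50% at 20 µM in any single replicate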;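 note: 0% = DMSO with substrate and 100% = DMSO lacking glucose-6-phosphate substrate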
Diaphorase 10uM = counter-screen for P. falciparum G6PD inhibitors: diaphorase inhibitors, oxidizers | shares compounds with PfG6PD inh | diaphorase-coupled resazurin reduction, fluorescence, NADPH 10 uM | 820 tested, 39% active | inhibition, % at 20 µM;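 active = average inhibition reaching 50% or more with the compound at 20 µM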;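 note: resorufin red fluorescence formed as diaphorase reduces resazurin using NADPH; 0% = DMSO with enzyme and 100% = DMSO without enzyme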
Diaph ctr 30uM = diaphorase inhibition or oxidation at 30 uM NADPH; shares compounds with PfG6PD inh; inhibition, % at 20 µM; 820 tested, 29% active; Diaphorase/resazurin coupled assay, resorufin fluorescence;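 active = inhibition averaging 50% or more, tested at 20 µM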;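 note: 0% = DMSO with enzyme and 100% = DMSO wells lacking diaphorase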
* marks the source's active call; other numbers are inactive results.

For CCN1CCCC1CNC(=O)C(=O)NC(C)c1ccccc1 (stereo unspecified) the results were PfG6PD inh -6, EBNA-1 inhibitor 5, ZTA counter 8, UBC13 inh -11, M18AAP inhibitor -11 and Apaf1 inhib -11.
CCOc1ccccc1-n1c(=S)sc2c(=O)n(-c3ccccc3)c(=S)[nH]c21 was read as PfG6PD inh 73*, EBNA-1 inhibitor 2, ZTA counter -18, UBC13 inh -15, M18AAP inhibitor 5, Apaf1 inhib -1 and PfGluPho conf -5.
Nn1c(SCC(=O)N2CCOCC2)nnc1-c1cccnc1 was read as PfG6PD inh 11, ZTA counter 1, UBC13 inh 5 and Apaf1 inhib -7.
For CCCCCn1c2c(c(=N)c3ccccc31)CCC2 the results were PfG6PD inh -18, EBNA-1 inhibitor -8, ZTA counter -2, UBC13 inh -1, M18AAP inhibitor -14 and Apaf1 inhib 8.
Screening Cc1cc([N+](=O)[O-])nn1CC(=O)Nc1sc2c(c1C(N)=O)CCCC2 returned PfG6PD inh -1, EBNA-1 inhibitor -4, ZTA counter -1, UBC13 inh 4, M18AAP inhibitor 1 and Apaf1 inhib -5.
Screening O=C1C(=O)N(Cc2ccccc2)C(=O)N1CCN1C(=O)c2ccccc2C1=O returned PfG6PD inh 4, EBNA-1 inhibitor -3, ZTA counter 3, UBC13 inh -11, M18AAP inhibitor 22 and Apaf1 inhib -1.
Screening CC(=O)Nc1ccc(S(=O)(=O)NNc2cccc(C)c2)cc1 returned PfG6PD inh 76*, EBNA-1 inhibitor -7, ZTA counter 2, UBC13 inh 3, M18AAP inhibitor 14, Apaf1 inhib 2, PfGluPho conf 45*, Diaphorase 10uM -10 and Diaph ctr 30uM 4.
Screening O=c1cc(CSc2nc3cc(Cl)ccc3o2)nc2sccn12 returned PfG6PD inh 80*, EBNA-1 inhibitor 4, ZTA counter 7, UBC13 inh 2, M18AAP inhibitor 5, Apaf1 inhib -3 and PfGluPho conf 38.
`COC(=O)c1ccc(/C=C/c2ccc3cccc(OC)c3n2)cc1` gave PfG6PD inh 74*, EBNA-1 inhibitor -1, ZTA counter -16, UBC13 inh 16, M18AAP inhibitor 3, Apaf1 inhib 10 and PfGluPho conf 26.
For C[C@@H]1CN([C@@H](C)CO)C(=O)c2cc(NC(=O)CCN3CCOCC3)ccc2O[C@@H]1CN(C)C(=O)Nc1ccccc1 the results were PfG6PD inh -3, UBC13 inh 3 and Apaf1 inhib 9.
O=C(Cn1c(NCCCO)nc2ccccc21)c1ccc(Cl)cc1Cl was read as PfG6PD inh 8, EBNA-1 inhibitor 0, ZTA counter 0, UBC13 inh 1, M18AAP inhibitor 0 and Apaf1 inhib 3.
COC(=O)c1sc(=S)n(-c2cccc(Cl)c2)c1N was read as PfG6PD inh 72*, EBNA-1 inhibitor 2, ZTA counter -1, UBC13 inh -9, M18AAP inhibitor 21, Apaf1 inhib 1 and PfGluPho conf 27.
`CCN(CC)c1ccc(NC(=O)COc2ccccc2C#N)cc1S(=O)(=O)Nc1ccccc1OC` gave PfG6PD inh 69*, EBNA-1 inhibitor -3, ZTA counter -8, UBC13 inh -7, M18AAP inhibitor 3, Apaf1 inhib 5 and PfGluPho conf 32.
CCn1c(N)c(C(=O)NCc2ccc3c(c2)OCO3)sc1=S was read as PfG6PD inh 74*, EBNA-1 inhibitor 1, ZTA counter -6, UBC13 inh -9, M18AAP inhibitor -7, Apaf1 inhib 6 and PfGluPho conf 33.
For CN(C)Cc1nc2ccccc2c(=O)n1Cc1nc(-c2cccc([N+](=O)[O-])c2)cs1 the results were PfG6PD inh 12, EBNA-1 inhibitor -3, ZTA counter -5, UBC13 inh 0, M18AAP inhibitor -3 and Apaf1 inhib 2.
COc1ccccc1Cn1c(/C=C/c2ccccc2)nc2ccccc21 was read as PfG6PD inh 67*, EBNA-1 inhibitor 1, ZTA counter -3, UBC13 inh 15, M18AAP inhibitor -5, Apaf1 inhib 3 and PfGluPho conf 3.
Screening O=C(c1ccc2c(c1)N(Cc1ccccc1F)C(=O)c1ccccc1S2)N1CCOCC1 returned PfG6PD inh 69*, EBNA-1 inhibitor -14, ZTA counter -9, UBC13 inh 8, M18AAP inhibitor -4, Apaf1 inhib -15 and PfGluPho conf 35.
Screening CCOC(=O)c1c(NC(=O)c2ccncc2)sc(C)c1C returned PfG6PD inh 5, EBNA-1 inhibitor 7, ZTA counter 6, UBC13 inh 7, M18AAP inhibitor 1 and Apaf1 inhib 10.
Screening CCN(CC)c1ccc(C(=C2C=CC(=[N+](CC)CC)C=C2)c2ccc(N(CC)CC)cc2)cc1 returned PfG6PD inh 92*, PfGluPho conf 85*, Diaphorase 10uM 35 and Diaph ctr 30uM 22.
`N#CC(C#N)=C1C=CC=CN1/C(=C\c1ccccc1Cl)C(=O)c1ccccc1` gave PfG6PD inh 78*, EBNA-1 inhibitor 6, ZTA counter 0, M18AAP inhibitor 3, PfGluPho conf 57*, Diaphorase 10uM -5 and Diaph ctr 30uM -2.
`CCCCn1c(SCC(=O)c2ccc3c(c2)NC(=O)CO3)nc2cc(S(N)(=O)=O)ccc21` gave PfG6PD inh 61*, EBNA-1 inhibitor -10, ZTA counter 5, UBC13 inh -10, M18AAP inhibitor 6, Apaf1 inhib 19 and PfGluPho conf 28.
For O=C(COc1ccc(F)cc1)Nc1nc(-c2ccccn2)cs1 the results were PfG6PD inh 24, EBNA-1 inhibitor -1, ZTA counter -6, UBC13 inh -10 and Apaf1 inhib 3.
CCc1ccc(OC2=NS(=O)(=O)c3ccccc32)cc1 was read as PfG6PD inh -16 and M18AAP inhibitor 1.
Screening O=C(CSc1n[nH]c(=O)n1-c1ccc2c(c1)OCCO2)Nc1ccccc1 returned PfG6PD inh -16, EBNA-1 inhibitor -3, ZTA counter 14, UBC13 inh -11, M18AAP inhibitor 9 and Apaf1 inhib 4.
`CC(=NNC(=S)N1CCCC1)c1ccccn1` gave PfG6PD inh 67* and PfGluPho conf 12.
CCOC(=O)C1C(=O)C=C(c2cccs2)CC1c1ccccc1C (stereo unspecified) was read as PfG6PD inh -17, EBNA-1 inhibitor 5, ZTA counter -2, UBC13 inh 0, M18AAP inhibitor 4 and Apaf1 inhib 16.
